NRP1-CendR mod = modulators of CendR peptide binding to human neuropilin-1. inhibition, % at 25 µM. AID 602438. FAM-RPARPAR peptide binding to NRP-1, fluorescence polarization. 0.85% of 360,000 active;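 active means inhibition or corrected inhibition above about 18%, plus a signal ratio from 0.5 to 1.5, limit read from the data, passing the limit was not always enough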
ABCB6 inh MLPCN = inhibitors of human ABC transporter ABCB6; Q9NP58; K562-ABCB6 porphyrin accumulation, flow cytometry, 1 h; hits give low values; fluorescence ratio to DMSO, % at 10 µM; 0.19% of 360,000 active;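 active means fluorescence ratio to DMSO below 75%, the collection mean minus 3 SD; inconclusive means too few cells collected in the well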;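 further: signal is porphyrin accumulated inside mitochondria; 100% equals median channel fluorescence of DMSO control wells; lower ratio means ABCB6 inhibition with less porphyrin fluorescence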
Myeloid diff 2 = promotes myeloid progenitor differentiation | ER-HoxA9 myeloid progenitors, lysozyme-GFP differentiation, flow cytometry | calls only at 10 µM | 1% of 360,000 active;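 active means normalized GFP-positive differentiation at or above the plate's own cutoff, the solvent-only control mean plus 3 SD; inconclusive means no clear call, values can overlap the other calls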;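 further: cells exposed to compound for four days before flow analysis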
Arr AP2 block = inhibitors of human beta-arrestin and AP2 interaction. FITC-arrestin peptide / GST-AP2 beads, flow cytometry; AP2 beta2 appendage carries R879A mutation. inhibition, % at 10 µM. 0.31% of 340,000 active. AID 504490;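 active means inhibition above a set limit, near 3 SD of compounds lacking own fluorescence, cut at about 54% in these data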;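 further: plate controls were DMSO wells for no effect and 5 µM unlabelled arrestin peptide for full effect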
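Material – GST-tagged AP2 beta2-adaptin appendage (R879A) on 4 µm glutathione beads · Probe or stimulus – fluorescein-tagged arrestin peptide at 50 nM final · Timing – 12 min plus 1 h, RT · Detection – bead flow cytometry, FITC channel · Read-out basis – inhibition as reduced fluorescein signal on beads, percent · Medium – PBS plus Tween 20 (0.05%) and BSA (0.1%)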
Exocytosis inh = lytic granule exocytosis inhibition. 0.66% of 360,000 active. TALL-104 LAMP-1 surface exposure, flow cytometry; cells stimulated with thapsigargin and PMA. inhibition, % at 10 µM;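 active means inhibition above about 55%, limit read from the data; inconclusive means no clear call, values can overlap the other calls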
ATG4B inhibitor = ATG4B (human) cysteine protease inhibition. 0.51% of 340,000 active. AID 504462. inhibition, % at 8.33 µM. ATG4B cleavage of LC3-PLA2, NBD-HPC fluorescence, 1 h; in the data active means inhibition above about 40%
Target sequence (Q9Y4P1 whole entry, looked up): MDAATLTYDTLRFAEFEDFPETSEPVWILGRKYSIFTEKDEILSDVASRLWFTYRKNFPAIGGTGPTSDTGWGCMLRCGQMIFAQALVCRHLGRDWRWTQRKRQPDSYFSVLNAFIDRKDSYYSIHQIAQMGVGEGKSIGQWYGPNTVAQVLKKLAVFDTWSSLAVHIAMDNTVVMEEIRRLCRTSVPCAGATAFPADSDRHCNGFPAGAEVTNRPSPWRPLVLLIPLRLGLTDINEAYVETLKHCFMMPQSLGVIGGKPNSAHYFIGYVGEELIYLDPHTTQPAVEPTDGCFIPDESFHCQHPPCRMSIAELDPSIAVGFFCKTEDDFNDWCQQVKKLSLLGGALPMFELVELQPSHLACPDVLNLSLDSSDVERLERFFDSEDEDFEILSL
* marks the source's active call; other numbers are inactive results; i = inactive; u = inconclusive; x = no result shown; + = active, no number. Hits are enriched below; roughly 3.3% of the tested compounds scored in any of these assays.

SMILES | NRP1-CendR mod | ABCB6 inh MLPCN | Myeloid diff 2 | Arr AP2 block | Exocytosis inh | ATG4B inhibitor
CCOC(=O)N1CCN(CCC(=O)c2ccc(Cl)cc2)CC1 | -6 | 96 | i | 1 | 35 | -7
C/C(=N/NC(=O)CNC(=O)C(c1ccccc1)c1ccccc1)c1ccco1 | -7 | 99 | i | -6 | -3 | 0
CCN(CC)c1ccc2cc(-c3nc4ccccc4n3C)c(=O)oc2c1 | -53 | 110 | u | 16 | -2 | -8
COc1ccc(C(=O)Nc2ccc(N3CCCC3)cc2)cc1 | -7 | 123 | + | 29 | 0 | -3
O=C(CSc1ccc(Br)cc1)Nc1ccc(N2CCOCC2)cc1 | -3 | 97 | i | 10 | 19 | -3
O=C(O)c1cc([N+](=O)[O-])cc2c1C=Cc1ccccc1O2 | 4 | 102 | i | 17 | -1 | 13
COCCCNC(=O)C[C@@H]1C[C@@]2(C(=O)OC)CCCCC=C2N(Cc2ccco2)C1=O | 1 | 86 | i | x | 0 | x
COC(=O)C(C(=O)OC)c1ncccc1[N+](=O)[O-] | 5 | 99 | i | 30 | 2 | -8
CCCOc1ccc(/C=C/C(=O)NCc2ccccc2)cc1 | 6 | 103 | i | -3 | -1 | 18
COC1=CC(=O)OC(c2ccc(C(F)(F)F)cc2)C1 (stereo unspecified) | 26* | x | i | x | -1 | x
Cc1ccnn1CC(=O)N/N=C/c1ccc([N+](=O)[O-])s1 | -8 | 93 | + | -3 | 1 | -6
COc1ccccc1C(=O)Nc1onc(C)c1C#N | 20* | 95 | i | -8 | 1 | -5
CCN(CC)S(=O)(=O)c1ccc(N2CCc3ccccc3C2)nc1 | -11 | 93 | i | -1 | 40 | 19
O=C(Nc1cccnc1)c1ccc2nc(-c3ccccc3)c(-c3ccccc3)nc2c1 | -2 | 193 | + | -10 | 1 | -6
O=C(CCNC(=O)c1ccc(Cl)cc1)NN1C(=O)NC2(CCCCC2)C1=O | 20* | 96 | i | -6 | -1 | -58
CCCCCCSc1ccc(-c2nc3cnccn3c2NCCCC)cc1 | -37 | 216 | + | 6 | 41 | -3
COc1ccc(-c2nnc(N)s2)cc1 | -7 | 87 | i | 1 | -1 | -5
O=C(CNC(=O)C12CC3CC(CC(C3)C1)C2)NC1=NCCS1 | 26* | 96 | i | 19 | -2 | 2
COC(=O)c1ccc(N/C=C\C(=O)c2ccc3c(c2)OCO3)cc1 | 22* | 102 | i | 14 | 6 | -11
O=[N+]([O-])c1ccc(N/N=C/c2ccccc2O)cc1 | -54 | 103 | i | 1 | 65* | -4
CC(=O)N/N=C/c1cc(C(C)C)cc(/C=N/NC(C)=O)c1O | 41* | 117 | i | -11 | 3 | -13
CCCC(=O)Nc1ccc(Cl)c(NC(=S)NC(=O)c2ccco2)c1 | -1 | 98 | i | -3 | -1 | -2
Cc1c(Cl)c(C(F)(F)F)nn1CC(=O)N1CCSCC1 | 48* | 99 | i | 8 | -1 | -3
COc1ccc(Br)cc1CNC(=O)CCc1nc(-c2ccc(C)cc2)no1 | 23* | 91 | i | -3 | -2 | 26
NS(=O)(=O)c1ccc(NC2(C(=O)O)CCCC2)cc1 | -8 | 184 | + | -3 | -4 | -1
SMILES | NRP1-CendR mod | ABCB6 inh MLPCN | Myeloid diff 2 | Arr AP2 block | Exocytosis inh | ATG4B inhibitor
CCCCn1c(N)c(N(CC(C)C)C(=O)CCCSc2nncs2)c(=O)[nH]c1=O | 3 | 98 | i | -19 | -3 | 1
Cn1c(SCC(=O)NNC(=O)c2ccccc2)nnc1C1CC1 | 24* | 94 | x | -1 | 1 | 3
CCOc1ccc(CCNC(=O)Cc2ccc(NC3=NC4CS(=O)(=O)CC4S3)cc2)cc1OCC (stereo unspecified) | 5 | 102 | i | -13 | 0 | -4
CC1=NN(c2nc(N)nc(/C(C#N)=C/c3ccc([N+](=O)[O-])o3)n2)C(C)(C)C1 | -173 | i | u | 26 | 83* | 9
COc1cccc(C(=O)O/N=C(\N)c2ccc([N+](=O)[O-])cc2)c1OC | 25* | 100 | i | 8 | 5 | -1
O=C1c2cccc3c(N4CCCCC4)ccc(c23)C(=O)N1CCO | 30 | 112 | i | 10 | 30 | -13
CCCCN1C(=O)/C(=C/C=C2\Oc3ccccc3N2CC)SC1=S | 131 | i | + | 3 | 0 | 2
COc1ccc(OC)c(NC(=O)CSc2ncnc3c2cnn3-c2ccccc2Cl)c1 | 4 | 994 | + | 3 | 11 | -4
COc1ccccc1/C=C/CN1CCSCC1 | 30* | 102 | x | -10 | 0 | -4
CCOc1ccc2oc(C(=O)N3CCN(c4ccccn4)CC3)c(C)c2c1 | -10 | 110 | i | -6 | 4 | 3
COc1ccccc1OCC(=O)NNc1c2ccccc2nc2ccccc12 | -7 | 98 | x | 7 | 59* | -11
CCCCCCCSc1ncnc2[nH]ncc12 | 13 | 100 | i | -4 | 2 | -2
Oc1c(Br)cc(Br)cc1C=Nc1cccc2ncccc12 | -26 | 101 | i | 18 | 67* | 16
Cc1cc(C)cc(NC(=O)CCC(=O)Nc2nnc(C(C)C)s2)c1 | 4 | 93 | + | 19 | 2 | 4
C=CCC(C=C)S(=O)(=O)c1ccc(C)cc1 (stereo unspecified) | -1 | 96 | + | -6 | -4 | 2
CN1CCN(S(=O)(=O)c2cc([N+](=O)[O-])ccc2Cl)CC1 | 10 | 103 | i | -11 | -7 | 0
Cc1ccc(-n2c3c(cc(C(=O)NC4CCSC4=O)c2=O)C(=O)CC(C)(C)C3)cc1 (stereo unspecified) | -12 | 102 | i | 7 | 4 | -12
COc1ccc(/C=C/C(=O)NC(=S)NNC(=O)c2c(-c3ccccc3)noc2C)cc1 | -1 | 97 | i | 10 | -2 | -6
C=C1CCN(C(CC(C)C)C(=O)OC)S(=O)(=O)c2ccccc21 (stereo unspecified) | 7 | 103 | i | -4 | -4 | 1
COc1cccc(Nc2nc(N)nc(-c3oc4ccccc4c3C)n2)c1 | 0 | 96 | i | -8 | 10 | -3
COC1=CC(C)C2CC3OC(=O)CC4C(C)=C(OC)C(=O)C(C2(C)C1=O)C34C (stereo unspecified) | 5 | 99 | i | x | -4 | x
